ChEMBL document CHEMBL1158773, “Cinnamylphenols from Phyllodium pulchellum” (J Nat Prod, 2005)

What was measured:
[1] = system: KB; experiment: Cytotoxicity against human KB cells by MTT assay; type: functional, cell-based
How it was run: (§1)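 HepG2 (hepatoma line HA22T) and KB (epidermoid carcinoma, CCRC 60017) cells seeded at (1-1.5) × 10^4/mL and incubated overnight at 37 °C in 5% CO₂. On day 3, MTT (5 mg/mL solution) was added for 4 h, then formazan was dissolved in DMSO and read spectrophotometrically.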

[2] = system: HepG2; experiment: Cytotoxicity against human HepG2 cells by MTT assay; type: functional, cell-based; how it was run: as §1

| SMILES | IC50 [1] [µM] | IC50 [2] [µM] |
| --- | --- | --- |
| COc1c(O)ccc(/C=C\Cc2ccc(O)cc2)c1OC [PULCHELSTYRENE A] | > 100 | > 100 |
| CC1(C)C=Cc2c(cc(O)c3c2O[C@H](c2ccc(O)cc2)[C@@H](O)C3=O)O1 [YUKOVANOL] | > 100 | > 100 |
| COc1cc(C/C=C\c2ccc(O)c(OC)c2OC)ccc1O [PULCHELSTYRENE B] | 55.6 | > 100 |
| COc1cc2c(c(OC)c1O)C=CCC21C=CC(=O)C=C1 [PULCHELSTYRENE D] | > 100 | > 100 |
| COc1cc(C/C=C/c2ccc(OC)c(O)c2OC)ccc1O [PULCHELSTYRENE C] | 39.8 | > 100 |
| CC1(C)C=Cc2c(cc(O)c3c(=O)c(O)c(-c4ccc(O)cc4)oc23)O1 [CITRUSINOL] | 42.3 | 43.3 |
| COc1c(O)ccc(C=O)c1OC | > 100 | > 100 |
